{"source": "paper PMC3025495", "about": "(The lancet oncology, 2010)", "key": {"patients": {"test_system": "patients", "conditions": "cited from earlier work; for clinical activity: clinical testing, [24]; for clinical activity / on-target pharmacodynamic effects on platelets: ref [23]; for dose-limiting toxicities: gossypol ref [23], obatoclax ref [24]; for on-target pharmacodynamic effects on platelets: review of toxicities, [25]–[28]"}, "[1]": {"test_system": "murine xenograft model of acute lymphocytic leukemia", "conditions": "ref [11]; cited from earlier work"}, "clinical": {"experiment": "clinical", "conditions": "human, in vivo"}, "[2]": {"test_system": "patients with relapsed or refractory lymphoid malignancies", "conditions": "in vivo"}, "[3]": {"test_system": "BCL-XL and BCL-2 over expressing prolymphocytic murine cell lines", "conditions": "coimmunoprecipitation; ref [11], [27]; cited from earlier work"}, "[4]": {"test_system": "relapsed/refractory lymphoid malignancies", "experiment": "Tumor response and survival", "format": "in vivo, human"}, "CD3+ cells (T-cells)": {"test_system": "CD3+ cells (T-cells)", "experiment": "Pharmacodynamic effect on circulating CD3+ cells", "format": "in vivo, human", "conditions": "after 14 days of drug exposure (day 14 of cycle 1), at least 200 mg", "procedure,_shortened": "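Patients with relapsed or refractory lymphoid malignancies took the test compound orally each day. Two schedules were used: days 1–14 of a 21-day cycle, or continuous dosing after a 150 mg lead-in lasting 7–14 days. Circulating CD3+ counts were compared with baseline. The P-value for the change from baseline came from a Sign-test because the data were skewed.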"}, "[5]": {"test_system": "xenograft model of mantle cell lymphoma", "conditions": "ref [11]; cited from earlier work"}, "animal models": {"test_system": "animal models", "experiment": "Projected effective exposure from animal models", "format": "in vivo", "conditions": "based on animal models"}, "[6]": {"conditions": "human, in vivo"}, "hematological cell lines": {"test_system": "hematological cell lines", "conditions": "in 11 of 23 hematological cell lines, ref [10]; cited from earlier work"}, "[7]": {"test_system": "patients with relapsed or refractory lymphoid malignancies", "experiment": "Phase 1 dose-escalation study: toxicity and DLT"}, "[8]": {"experiment": "Pharmacokinetic profile in patients"}, "[9]": {"test_system": "BCL-2 dependent human small cell lung cancer (SCLC) cell line", "conditions": "within 2 hours of treatment; ref [11], [27]; cited from earlier work"}, "circulating platelets": {"test_system": "circulating platelets", "experiment": "Pharmacodynamic effect on circulating platelets", "format": "in vivo, human", "conditions": "platelet nadir versus navitoclax AUC, n=35 patients"}, "BH3-only proteins": {"test_system": "BH3-only proteins", "conditions": "no reference printed with the sentence; cited from earlier work"}, "[10]": {"test_system": "human hematopoietic progenitors: common myeloid precursors", "experiment": "Methylcellulose-based in vitro colony forming assay, common myeloid precursors", "format": "cell-based", "conditions": "read-out: IC50, growth inhibition of common myeloid precursors"}, "[11]": {"test_system": "human hematopoietic progenitors: erythroid precursors", "experiment": "Methylcellulose-based in vitro colony forming assay, erythroid precursors", "format": "cell-based", "conditions": "read-out: IC50, growth inhibition of erythroid precursors"}, "[12]": {"conditions": "Grade 1/2, Continuous (21/21) Schedule MTD 325 mg (N=5)"}, "[13]": {"conditions": "Grade 1/2, Intermittent (14/21) Schedule All Patients (N=38)"}, "[14]": {"conditions": "Grade 3/4, Continuous (21/21) Schedule All Patients (N=17)"}, "[15]": {"conditions": "Grade 3/4, Continuous (21/21) Schedule MTD 325 mg (N=5)"}, "[16]": {"conditions": "Grade 3/4, Intermittent (14/21) Schedule All Patients (N=38)"}, "[17]": {"conditions": "Grade 3/4, Intermittent (14/21) Schedule MTD 315 mg (N=9)"}}, "note": "Where two headings read alike, the source gives them in different places.", "data": [{"molecule": "COC1=CC(c2cc3ccccc3[nH]2)=N/C1=C\\c1[nH]c(C)cc1C", "note": "[obatoclax]", "values": [{"measurement": "clinical activity", "setting": "patients", "result": "little to no clinical activity"}, {"measurement": "dose-limiting toxicities", "setting": "patients", "result": "Infusion-related somnolence and neurologic symptoms"}, {"measurement": "on-target pharmacodynamic effects on platelets", "setting": "patients", "result": "no on-target pharmacodynamic effects on platelets"}]}, {"molecule": "Cc1cc2c(C(C)C)c(O)c(O)c(C=O)c2c(O)c1-c1c(C)cc2c(C(C)C)c(O)c(O)c(C=O)c2c1O", "note": "[gossypol]", "values": [{"measurement": "clinical activity", "setting": "patients", "result": "little to no clinical activity"}, {"measurement": "dose-limiting toxicities", "setting": "patients", "result": "gastrointestinal side effects"}, {"measurement": "on-target pharmacodynamic effects on platelets", "setting": "patients", "result": "no on-target pharmacodynamic effects on platelets"}]}, {"molecule": "CC1(C)CCC(c2ccc(Cl)cc2)=C(CN2CCN(c3ccc(C(=O)NS(=O)(=O)c4ccc(N[C@H](CCN5CCOCC5)CSc5ccccc5)c(S(=O)(=O)C(F)(F)F)c4)cc3)CC2)C1", "note": "[Navitoclax]", "values": [{"measurement": "tumor response in xenograft", "setting": "[1]", "result": "durable and complete tumor regressions"}, {"measurement": "half-life", "setting": "clinical", "result": "~17", "unit": "h"}, {"measurement": "All Infections, patients n (%)", "setting": "[2]; human", "result": "14 (82%)"}, {"measurement": "Herpes Zoster, patients n (%)", "setting": "[2]; human", "result": "1 (6%)"}, {"measurement": "dose selected for phase II study", "setting": "[2]; human", "result": 325, "unit": "mg"}, {"measurement": "grade 1/2 fatigue, number of patients", "setting": "[2]; human", "result": 21, "unit": "patients"}, {"measurement": "grade 3/4 neutropenia, number of patients", "setting": "[2]; human", "result": 17, "unit": "patients"}, {"measurement": "grade 3/4 thrombocytopenia, number of patients", "setting": "[2]; human", "result": 29, "unit": "patients"}, {"measurement": "recommended phase 2 dose", "setting": "[2]; human", "result": 325, "unit": "g/day"}, {"measurement": "patients who developed respiratory infections and/or bronchitis", "setting": "[2]", "result": "Eight"}, {"measurement": "patients who withdrew their consent for treatment", "setting": "[2]", "result": 6, "unit": "patients"}, {"measurement": "BIM:BCL-2 family protein interactions", "setting": "[3]", "result": "dose-dependent decrease"}, {"measurement": "median PFS", "setting": "[4]; 16 patients with follicular lymphoma, IQR 42-92", "result": 88, "unit": "days"}, {"measurement": "patients achieving a PR", "setting": "[4]; CLL/SLL patients with measurable adenopathy", "result": "8 of 16"}, {"measurement": "PR in NK/T-cell lymphoma", "setting": "[4]; NK/T-cell lymphoma", "result": "single patient"}, {"measurement": "median overall survival", "setting": "[4]; all 20 patients with CLL/SLL", "result": "has not been reached"}, {"measurement": "median PFS", "setting": "[4]; all 20 patients with CLL/SLL, IQR 49-309", "result": 246, "unit": "days"}, {"measurement": "reduction in leukemia cells", "setting": "[4]; all seven patients with CLL", "result": "≥ 50", "unit": "%"}, {"measurement": "patients with measurable tumor reduction", "setting": "[4]; follicular lymphoma", "result": "6 of 16"}, {"measurement": "patients with some tumor reduction", "setting": "[4]; patients with evaluable adenopathy, all dose levels", "result": "21 of 46"}, {"measurement": "cycles until response, median (range)", "setting": "[4]; responders across dose levels and tumor types", "result": "3.5 (2–10) cycles"}, {"measurement": "median reduction of circulating CD3+ cells", "setting": "CD3+ cells (T-cells)", "result": 241, "unit": "CD3+ cells/µl"}, {"measurement": "effect on cure rate of rituximab plus chemotherapy", "setting": "[5]", "result": "significantly improved"}, {"measurement": "projected effective exposure (AUC)", "setting": "animal models", "result": "55000 to 88000", "unit": "ng·h/mL"}, {"measurement": "dose levels at which projected effective exposure was achieved", "setting": "[6]", "result": "at least 315 mg/day"}, {"measurement": "t½", "setting": "[6]; 315 mg", "result": "15·1 ± 3·0 h"}, {"measurement": "increase of oral bioavailability by food", "setting": "[6]; po", "result": "approximately 20%"}, {"measurement": "CL/F (apparent oral clearance)", "setting": "[6]; po, 315 mg", "result": "4·1 ± 2·1 L/h"}, {"measurement": "EC50", "setting": "hematological cell lines", "result": "< 1000", "unit": "nM"}, {"measurement": "All Infections, patients n (%)", "setting": "[7]; [12]", "result": "5 (100%)"}, {"measurement": "Herpes Zoster, patients n (%)", "setting": "[7]; [12]", "result": "1 (20%)"}, {"measurement": "All Infections, patients n (%)", "setting": "[7]; [13]", "result": "25 (66%)"}, {"measurement": "Herpes Zoster, patients n (%)", "setting": "[7]; [13]", "result": 0}, {"measurement": "All Infections, patients n (%)", "setting": "[7]; Grade 1/2, Intermittent (14/21) Schedule MTD 315 mg (N=9)", "result": "8 (89%)"}, {"measurement": "All Infections, patients n (%)", "setting": "[7]; [14]", "result": 0}, {"measurement": "Herpes Zoster, patients n (%)", "setting": "[7]; [14]", "result": 0}, {"measurement": "All Infections, patients n (%)", "setting": "[7]; [15]", "result": 0}, {"measurement": "Herpes Zoster, patients n (%)", "setting": "[7]; [15]", "result": 0}, {"measurement": "All Infections, patients n (%)", "setting": "[7]; [16]", "result": "6 (16%)"}, {"measurement": "Herpes Zoster, patients n (%)", "setting": "[7]; [16]", "result": "1 (3%)"}, {"measurement": "All Infections, patients n (%)", "setting": "[7]; [17]", "result": "1 (11%)"}, {"measurement": "Herpes Zoster, patients n (%)", "setting": "[7]; [17]", "result": 0}, {"measurement": "safe tolerated dose", "setting": "[7]; intermittent (14/21) schedule, oral once daily", "result": 315, "unit": "mg"}, {"measurement": "patients who required at least one dose reduction", "setting": "[7]; overall dose levels", "result": 11, "unit": "patients"}, {"measurement": "time to peak concentrations (Cmax) post-dose", "setting": "[8]; 14/21-day schedule, overall", "result": "approximately 9 hours"}, {"measurement": "detection in urine (renal elimination)", "setting": "[8]; 24-hour urine collection after dosing on C1 D–3", "result": "could not be detected"}, {"measurement": "dose dependence of exposure", "setting": "[8]; between 10 mg and 440 mg", "result": "dose-proportional"}, {"measurement": "cytochrome c", "setting": "[9]", "result": "increase"}, {"measurement": "cytosolic BAX", "setting": "[9]", "result": "dose-dependent decrease"}, {"measurement": "severity of the platelet nadirs", "setting": "circulating platelets", "result": "concentration dependent"}]}, {"molecule": "CN(C)CC[C@H](CSc1ccccc1)Nc1ccc(S(=O)(=O)NC(=O)c2ccc(N3CCN(Cc4ccccc4-c4ccc(Cl)cc4)CC3)cc2)cc1[N+](=O)[O-]", "note": "[ABT-737]", "values": [{"measurement": "binding affinity relative to previously reported compounds", "setting": "BH3-only proteins", "result": "two to three orders of magnitude greater"}, {"measurement": "IC50", "setting": "[10]", "result": 900, "unit": "nM"}, {"measurement": "IC50", "setting": "[11]", "result": 1000, "unit": "nM"}]}]}
